We go through three molecules from article PMC2649974 (Proteins, 2009).

In test [1] the target is T1, human PMK (Homo sapiens, UniProt Q15126).
T1 sequence (Q15126 1-192): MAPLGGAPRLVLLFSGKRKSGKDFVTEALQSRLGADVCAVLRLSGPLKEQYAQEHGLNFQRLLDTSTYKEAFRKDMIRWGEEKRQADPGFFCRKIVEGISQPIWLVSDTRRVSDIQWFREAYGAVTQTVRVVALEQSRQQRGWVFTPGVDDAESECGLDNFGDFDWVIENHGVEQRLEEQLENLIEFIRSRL
It counts as binding. The note with it: for Kd: read-out: Kd in all complexes, binary and ternary complexes, NMR, pH 6.5, 25 °C. The essentials: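 Uniformly 15N-labelled His6-tagged human PMK from E. coli BL21(DE3) Rosetta, Ni-purified. Held at 400-600 μM in 20 mM KH2PO4, 5 mM DTT, 10% D2O, 0.02% NaN3, pH 6.5, 25 °C. Mg-ADP (1:1 MgCl2) or M5P added in 100 μM steps to saturation, in either order. Fast-exchange 1H/15N shifts (15N scaled by 6.51) were fitted to a quadratic with total protein and ligand.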

Test [2] has as its target T1, human PMK. To be noted: previously reported Km values; cited from earlier work.

SMILES strings stand for the structures.

For the molecule `Nc1ncnc2c1ncn2[C@@H]1O[C@H](COP(=O)(O)OP(=O)(O)NP(=O)(O)O)[C@@H](O)[C@H]1O` [AMP-PNP], the “binding to PMK (in words)” value in test [1] (compared to ATP or ADP, HSQC titration onto Apo-PMK) is given as “binds only weakly”.

For `C[C@@](O)(CCOP(=O)(O)O)CC(=O)O` [M5P, mevalonate 5-phosphate], the Km (as a rule, the concentration of substrate that gives half-maximal velocity) in test [2] was 34 ± 3 µM. Moreover, the Kd (commonly a measure of binding affinity in units of concentration) in test [1] was 6 to 60 µM.

`Nc1ncnc2c1ncn2[C@@H]1O[C@H](COP(=O)(O)OP(=O)(O)O)[C@@H](O)[C@H]1O` [Mg-ADP, ADP]: the Km in test [2] is 47 ± 5 µM. Besides, in test [1], the Kd was 6 to 60 µM.
